Measured values taken from ChEMBL document CHEMBL1121917, “Structure--activity relationships in a broad-spectrum anthelmintic series. Acid chloride phenylhydrazones. 1. Aryl substitutions and chloride variations” (1981).

Key:
Mus musculus [1] = species: Mus musculus; assay: Percent clearance of Hymenolepis nana from mouse after oral treatment of 0.47 mg/mouse/day; assay type: functional
Outline: (§1)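 Mice naturally carrying Syphacia obvelata were experimentally infected with Nematospiroides dubius and Hymenolepis nana, then grouped after a 2-week prepatency. Finely ground compound was suspended in aqueous 0.10% carboxymethylcellulose, 0.04% polysorbate 80 and 0.0042% polyparaben, and 0.1 mL was given orally by cannula once daily for 4 days to five mice. Necropsy followed 2 days later, scoring presence or absence of each parasite. Control clearance was subtracted from the treated clearance.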

Mus musculus [2] = species: Mus musculus; assay: Percent clearance of Nematospiroides dubius from mouse after oral treatment of 0.47 mg/mouse/day; assay type: functional; outline: as §1
Ovis aries [3] = assay: Percent reduction in Oesophagostomum eggs per gram, after treatment with 100 mg/kg dose of compound perorally in sheep; assay type: functional, Egg; conditions: route oral
Outline: (§2)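 Naturally parasitized lambs were dosed orally at the stated mg/kg. Dosing was either as a suspension of finely ground compound by stomach tube, or as ground compound weighed into gelatin capsules and given by balling gun. Activity was scored by the clinical test method: the decrease in posttreatment helminth eggs per gram.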

Ovis aries [4] = assay: Percent reduction in Nematodirus eggs per gram, after treatment with 100 mg/kg dose of compound perorally in sheep; assay type: functional, Egg; conditions: route oral; outline: as §2
Ovis aries [5] = assay: Percent reduction in Trichostrongylus eggs per gram, after treatment with 100 mg/kg dose of compound perorally in sheep; assay type: functional, Egg; conditions: route oral
Outline: (§3)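 Naturally parasitized lambs, dosed orally either with a suspension by stomach tube or with finely ground compound in gelatin capsules by balling gun. Activity was scored by the clinical test method, meaning a significant fall in helminth egg counts after treatment.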

Ovis aries [6] = assay: Percent reduction in Ostertagia eggs per gram, after treatment with 100 mg/kg dose of compound perorally in sheep; assay type: functional, Egg; conditions: route oral; outline: as §2
Canis familiaris [7] = species: Canis familiaris; assay: Percent reduction in Uncinaria eggs per gram, after oral treatment of 100 mg/dog dose of compound in a single treatment; assay type: functional, Canis lupus familiaris, Egg
Outline: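 Dogs naturally infected with Toxascaris leonina were experimentally infected with mixed Ancylostoma caninum and Uncinaria stenocephala larvae. Finely ground compound was given orally in gelatin capsules. Three egg count determinations were made before and three after treatment in each experiment.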

Ovis aries [8] = assay: Percent reduction in Strongyloides eggs per gram, after treatment with 100 mg/kg dose of compound perorally in sheep; assay type: functional, Egg; conditions: route oral; outline: as §3
Ovis aries [9] = assay: Percent reduction in Trichuris eggs per gram, after treatment with 100 mg/kg dose of compound perorally in sheep; assay type: functional, Egg; conditions: route oral; outline: as §3
Ovis aries [10] = assay: Percent reduction in Moniezia eggs per gram, after treatment with 100 mg/kg dose of compound perorally in sheep; assay type: functional, Egg; conditions: route oral; outline: as §2
Mus musculus [11] = species: Mus musculus; assay: Percent clearance of Nematospiroides dubius from mouse after oral treatment of 7.5 mg/mouse/day; assay type: functional; outline: as §1
Canis familiaris [12] = species: Canis familiaris; assay: Percent reduction in Ancylostoma eggs per gram, after oral treatment of 100 mg/dog dose of compound in a single treatment; assay type: functional, Canis lupus familiaris, Egg
Outline: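 Dogs naturally infected with Toxascaris leonina were experimentally infected with mixed Ancylostoma caninum and Uncinaria stenocephala larvae. Finely ground compound was given orally in gelatin capsules. Fecal egg counts were taken three times before and three times after treatment, and activity was taken as the fall in egg counts.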

Ovis aries [13] = assay: Percent reduction in Haemonchus eggs per gram, after treatment with 100 mg/kg dose of compound perorally in sheep; assay type: functional, Egg; conditions: route oral
Outline: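 Naturally parasitized lambs received compound orally, either as the aqueous suspension by stomach tube or as finely ground powder in gelatin capsules by balling gun. Activity was judged by the clinical test method, as a significant decrease in posttreatment helminth egg counts.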

| Structure (SMILES) | Parasite_Clearance (Mus musculus [1]) [%] | Parasite_Clearance (Mus musculus [2]) [%] | Reduction (Ovis aries [3]) [%] | Reduction (Ovis aries [4]) [%] | Reduction (Ovis aries [5]) [%] | Reduction (Ovis aries [6]) [%] | Reduction (Canis familiaris [7]) [%] | Reduction (Ovis aries [8]) [%] | Reduction (Ovis aries [9]) [%] | Reduction (Ovis aries [10]) [%] | Parasite_Clearance (Mus musculus [11]) [%] | Reduction (Canis familiaris [12]) [%] | Reduction (Ovis aries [13]) [%] |
| --- | --- | --- | --- | --- | --- | --- | --- | --- | --- | --- | --- | --- | --- |
| Cl/C(=N\Nc1ccccc1)c1ccc(Br)cc1 | 100 | 100 | – | – | – | – | – | – | – | – | – | – | – |
| O=[N+]([O-])c1ccc(N/N=C(\Cl)c2ccccc2)cc1 | – | – | 0 | 0 | 57 | 33 | 0 | 58 | 100 | 100 | 0 | 0 | 0 |
